Shown are actives, neighbours in structure and some others; about 1% of the full set was active somewhere.
Yeast eIF2B: eIF2B (yeast) activity modulation; S. cerevisiae eIF2B-epsilon R284H, GCN4-lacZ luminescence; inhibition, % at 25 µM (by protocol); 0.91% of 27,000 active;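 active = mutant luminescence inhibited past about 50% while wild type luminescence and mutant growth stay under set limits, limit read from the data; inconclusive = mutant versus wild type luminescence inhibition gap past a set limit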
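material = yeast eIF2B-epsilon R284H mutant carrying GCN4–beta-galactosidase fusion | schedule = 16 h growth with compound at 30 °C, 90 min Beta-Glo step | measured by = luminescence and A595 | compound dosing = one concentration, 25 µM, 0.25% DMSO | read-out basis = % inhibition of reporter signal and growth versus controls | buffer or medium = YPD medium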
Yeast growth tox: Inhibitors of S. cerevisiae growth, toxicity; S. cerevisiae wild-type growth, A595 turbidity, 16 h; growth inhibition, % at 25 µM (by protocol); 0.3% of 30,000 active; AID 685;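 active = mutant and wild-type yeast strains alike exhibit over 30% growth inhibition; inconclusive = a strain exceeds 50% while the second remains under 30%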
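System – wild-type and eIF2Bepsilon-R284H mutant S. cerevisiae, screened separately · Measured by – absorbance at 595 nm (turbidity) · Timing – 16 h compound exposure during growth at 30 °C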
A number is an active result; – = inactive; ? = inconclusive; · = no result given.

SMILES | Yeast eIF2B | Yeast growth tox
CCOc1cc(S(=O)(=O)N2CCC(C(N)=O)CC2)ccc1F | – | –
C/C(=C\C(=O)c1ccccc1)Nc1ccc(O)cc1 | – | –
O=C(Nc1ccc(Cl)cc1)N(C1=NCCC1)c1ccc(OC(F)F)cc1 | – | –
CCOC(=O)Cn1c2ccc(OC)cc2c2nc3ccccc3nc21 | – | –
Cc1ccc(-c2nc(=S)c3c(n2CCN2CCOCC2)CC(C)(C)OC3)cc1 | · | –
CC(CNC(=O)C1CCCCC1C(=O)O)c1ccccc1 (stereo unspecified) | – | –
COc1ccc(C2NC(=O)NC(C)=C2C(C)=O)cc1 (stereo unspecified) | 51.5 | –
CC(=O)c1c(C)[nH]c(C(=O)COC(=O)CN(C)S(=O)(=O)c2ccc(Cl)cc2)c1C | – | –
CC1(C)Cc2c(c(=S)nc(-c3ccccc3)n2CCOCCO)CO1 | 51.4 | –
CN1C(=O)NC(c2ccccc2)C2=C1CN(CCc1ccccc1)C2=O (stereo unspecified) | – | –
O=C(c1ccc(Br)o1)N1CCCc2ccccc21 | 53.3 | –
Cc1cc(N2CCN(C(=O)c3ccco3)CC2)n2ncc(-c3ccccc3)c2n1 | – | 94
O=C1CC(N2CCN(c3nc4ccccc4s3)CC2)C(=O)N1Cc1cccs1 (stereo unspecified) | – | 72.9
Cc1ccc(-c2cc(NC(=O)CCl)n(-c3ccccc3)n2)cc1 | – | ?
CCS(=O)(=O)N1CCN(C(=O)c2ccccc2)CC1 | – | –
Cc1cc(C)cc(NS(=O)(=O)c2ccc3[nH]c(=O)[nH]c3c2)c1 | 52 | –
CN1CCN(c2nc(N3CCN(CCO)CC3)nc3ccccc23)CC1 | 54.9 | –
C=CCc1cccc2cc(C(=O)OCC(=O)c3ccccc3)c(=O)oc12 | – | –
c1ccc(CN2CCN(c3nc(N4CCOCC4)c4ccccc4n3)CC2)cc1 | – | –
CC(=O)Oc1ccc(N2C(=O)C3C(C2=O)C2(C)C=CC3(C)O2)cc1 (stereo unspecified) | – | 61
Cc1nnc(NC2CCCCC2)[nH]c1=O | 65.1 | –
O=C(c1ccccc1)N1CCc2ccccc21 | – | –
COc1ccc(NC(=O)CSc2nnc(Cc3cccn3C)n2-c2ccc(C)cc2)cc1OC | – | –
CC(=O)Oc1ccc(NC(=O)Cc2ccccc2)cc1 | 58.3 | –
CN(CC(=O)Nc1cccc2ccccc12)c1ccc(S(=O)(=O)N2CCOCC2)cn1 | – | –
SMILES | Yeast eIF2B | Yeast growth tox
CC(NC(=O)c1ccc(-c2cc(C(F)(F)F)ccc2Cl)o1)c1ccccc1 (stereo unspecified) | · | –
CCOc1cc(-c2nc(-c3cc(OC)c(OC)c(OC)c3)no2)cc(OCC)c1OCC | – | –
CCCCNC(=O)C1CCCN1C(=O)Nc1ccccc1 (stereo unspecified) | – | –
O=C(NC(Cc1ccccc1)C(=O)OCC(=O)N1CCc2ccccc21)c1ccco1 (stereo unspecified) | 52 | –
O=c1[nH]c(NC2CCCCC2)nnc1Cc1ccccc1 | – | –
NC(=O)CSC1=Nc2ccccc2C2=NC(CC(=O)NCc3cccs3)C(=O)N12 (stereo unspecified) | 52 | –
CCOc1cc(C2NC(=O)NC(C)=C2C(C)=O)cc(Cl)c1OCC(=O)O (stereo unspecified) | – | –
CCOC(=O)C1CCCN(c2nc(C)nc3c2oc2ccccc23)C1 (stereo unspecified) | – | –
COc1ccc(OCCOC(=O)c2ccc(-n3cnnn3)cc2)cc1 | – | –
CCCN1CCN(CCCNC(=O)CCNC(=O)Cn2ccc3ccccc3c2=O)CC1 | · | –
CCc1nc(N2CCOCC2)c(C#N)c2c1CCCC2 | – | –
CCCC(=O)Nc1sc(C(=O)OC)c(C)c1C(N)=O | 58.1 | –
COc1ccc(OC)c(NC(=O)Nc2ccc(Cl)cc2)c1 | · | –
O=c1ccc(Cl)cn1Cc1ccccc1F | – | –
CCCCNS(=O)(=O)c1cccc(S(=O)(=O)N2CCCC2)c1 | 52.8 | –
CCOC(=O)C1=C(c2ccccc2)N(C)C(=O)NC1c1ccc(O)c(OC)c1 (stereo unspecified) | 50 | –
CCc1cc(=O)oc2c(C)c(OCC(=O)N3CCCc4ccccc43)ccc12 | – | –
CCCOc1ccc(N2C(=O)CC(SC(=NC)Nc3ccc(F)cc3)C2=O)cc1 (stereo unspecified) | – | –
Cc1ccc(O)c(-c2cc(-c3cccc(F)c3)n[nH]2)c1 | · | 51
O=C(Nc1nc2ccc(Cl)cc2s1)C1CCCO1 (stereo unspecified) | · | 30.0
COCCCNC(=S)NNC(=O)c1cccnc1 | – | –
CCOc1ccc(CCNS(=O)(=O)c2cccc3nsnc23)cc1OCC | – | –

Screens as filed in PubChem.
